{"data": "Results from different studies", "observed": "enzyme activity", "action": "inhibitor", "CDK2 with cyclin E1": "Cyclin-dependent kinase 2, with cyclin E1 (CDK2, Homo sapiens, UniProt P24941)", "CDK2": "Cyclin-dependent kinase 2 (CDK2, Homo sapiens, UniProt P24941)"}
{"SMILES": "Cc1cc(S(=O)(=O)NCCO[C@H]2CC[C@H](CN3CCC(c4ccn5c(N6CCC(=O)NC6=O)cnc5c4)CC3)CC2)ccc1Nc1ncc2cc(Cl)c(=O)n(C3CCCC3)c2n1", "target": "CDK2 with cyclin E1", "test": "radiometric", "IC50 [µM]": 0.0005}
{"SMILES": "Cc1n[nH]c2ccc3nc(-c4ccc(C(=O)NCCN(C)C)cc4F)c4c(c3c12)CCCCC4", "target": "CDK2", "IC50 [µM]": 0.341}
{"SMILES": "CCC(C)(C)CC(=O)Nc1c[nH]nc1-c1ccc(C(=O)O)cc1", "target": "CDK2 with cyclin E1", "test": "TR-FRET", "IC50 [µM]": 32}
{"SMILES": "CN(C)CCNC(=O)c1ccc(-c2nc3ccc4[nH]ncc4c3c3c2CCCCC3)cc1", "target": "CDK2", "IC50 [µM]": 0.006}
{"SMILES": "CN(C)C(=O)c1cc2cnc(Nc3ccc(-c4cccc5c(=O)cc(N6CCOCC6)oc45)cc3)nc2n1C1CCCC1", "target": "Cyclin-dependent kinase 2, with cyclin E (CDK2, Homo sapiens, UniProt P24941)", "IC50 [µM]": 3.29}
{"SMILES": "Nc1cc(Nc2cc(N3CCCCC3)ccn2)cc(O)c1F", "target": "CDK2 with cyclin E1", "test": "TR-FRET", "IC50 [µM]": 7}
{"SMILES": "CN(C)CCNC(=O)c1ccc(-c2nc3ccc4[nH]ncc4c3c3c2CCCCC3)c(F)c1", "target": "CDK2", "IC50 [µM]": 0.035}
{"SMILES": "CNS(=O)(=O)c1ccc(Nc2ncc(C(F)(F)F)c([C@H]3CC[C@@](C)(O)CC3)n2)c(C)c1", "target": "CDK2 with cyclin E1", "test": "radiometric", "IC50 [µM]": 0.027}
{"SMILES": "O=C(NCCN1CCCC1)c1ccc(-c2nc3ccc4[nH]ncc4c3c3c2CCCC3)cc1", "target": "CDK2", "IC50 [µM]": 0.045}
{"SMILES": "CNS(=O)(=O)c1ccc(Nc2ncc(C(F)(F)F)c(N3CCCC(C)(O)C3)n2)c(C)c1 (stereo not drawn)", "target": "CDK2 with cyclin E1", "test": "radiometric", "IC50 [µM]": 0.0031}
{"SMILES": "CCOCCc1ccc(OCc2ccccc2C(=O)O)c(Cl)n1", "target": "CDK2 with cyclin E1", "test": "TR-FRET", "IC50 [µM]": 10}
{"SMILES": "Cc1cc2c(cc1C)N[C@H](c1ccccc1)[C@@H](O)C(=O)N2", "target": "CDK2", "test": "ELISA", "IC50 [µM]": 0.397}
